Tests used:
[1] = test system: Cutibacterium acnes; assay: In vitro activity against Propionibacterium acnes (132); format: functional
Outline: (§1)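 MIC determined under anaerobic conditions on Wilkins-Chalgren agar.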

[2] = test system: Acinetobacter sp.; assay: In vitro activity against Acinetobacter sp.(CMX 669).; format: functional
Outline: (§2)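 MIC determined by agar dilution on brain-heart infusion agar under aerobic conditions.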

[3] = test system: Phocaeicola vulgatus; assay: In vitro activity against Bacteroides vulgatus(792); format: functional; outline: as §1
[4] = test system: Escherichia coli; assay: In vitro activity against Escherichia coli (KNK437); format: functional
Outline: (§3)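 MIC for aerobic bacteria, measured on brain-heart infusion agar.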

[5] = test system: Thomasclavelia ramosa; assay: In vitro activity against Clostridium romosum (7); format: functional
[6] = test system: Burkholderia cepacia; assay: In vitro activity against Pseudomonas cepacia (296I); format: functional; outline: as §2
[7] = Solubility in aqueous media 0.15 N phosphate, pH 5.6; format: physicochemical; details: read-out: S
[8] = Solubility in aqueous media urine, pH 5.1; format: physicochemical; details: read-out: S
[9] = test system: Bacteroides fragilis; assay: In vitro activity against Bacteroides fragilis (105AT25285); format: functional; outline: as §1
[10] = test system: Pseudomonas aeruginosa; assay: In vitro activity against Pseudomonas aeruginosa (BMH10); format: functional; outline: as §2
[11] = test system: Klebsiella aerogenes; assay: In vitro activity against Enterobacter aerogenes (ATCC 13048).; format: functional; outline: as §2
[12] = test system: Peptostreptococcus anaerobius; assay: In vitro activity against Peptostreptococcus anaerobius (ATCC 27337); format: functional; outline: as §1
[13] = test system: Escherichia coli; assay: In vitro activity against Escherichia coli (SS).; format: functional; outline: as §3
[14] = test system: Enterococcus faecium; assay: In vitro activity against Enterococcus faecium (ATCC 8043).; format: functional; outline: as §2
[15] = test system: Bacteroides thetaiotaomicron; assay: In vitro activity against Bacteroides thetaiotaomicron (ATCC 29741); format: functional; outline: as §1
[16] = test system: Bacteroides fragilis; assay: In vitro activity against Bacteroides fragilis (SFM2929-1); format: functional; outline: as §1
[17] = test system: Clostridioides difficile; assay: In vitro activity against Clostridium difficile (ATCC 9689); format: functional
[18] = test system: Phocaeicola vulgatus; assay: In vitro activity against Bacteroides vulgatus(SFBC 2375); format: functional; outline: as §1
[19] = test system: Staphylococcus aureus; assay: In vitro activity against Staphylococcus aureus(45 RAR2); format: functional; outline: as §2
[20] = test system: Prevotella melaninogenica; assay: In vitro activity against Bacteroides melaninogenicus (ATCC 25845).; format: functional; outline: as §1
[21] = Solubility in aqueous media 0.1 N chloride, pH 6.5; format: physicochemical; details: read-out: S
[22] = test system: Peptostreptococcus sp.; assay: In vitro activity against Peptostreptococcus sp.(TB-11); format: functional, peptostreptococcus s
Outline: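 MIC for anaerobic bacteria, measured on Wilkins-Chalgren agar.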

[23] = Solubility in aqueous media 0.15 N sulfate, pH 5.4; format: physicochemical; details: read-out: S
[24] = test system: Providencia stuartii; assay: In vitro activity against Providencia stuartii (CMX 640); format: functional; outline: as §2
[25] = test system: Staphylococcus aureus; assay: In vitro activity against Staphylococcus aureus(45); format: functional; outline: as §2
[26] = test system: Bacteroides fragilis; assay: In vitro activity against Bacteroides fragilis (SFM2906A); format: functional; outline: as §1
[27] = test system: Fusobacterium nucleatum; assay: In vitro activity against Fusobacterium nucleatum (ATCC 25586); format: functional; outline: as §1
[28] = test system: Micrococcus luteus; assay: In vitro activity against Micrococcus luteus (ATCC 9341); format: functional; outline: as §2
[29] = test system: Fusobacterium; assay: In vitro activity against Fusobacterium sp.(GS-10); format: functional; outline: as §1
[30] = test system: Micrococcus luteus; assay: In vitro activity against Micrococcus luteus (ATCC 4698); format: functional; outline: as §2
[31] = test system: Streptococcus pyogenes; assay: In vitro activity against Streptococcus pyogenes (2548 INDUC).; format: functional; outline: as §2
[32] = test system: Staphylococcus aureus; assay: In vitro activity against Staphylococcus aureus(CMX 553); format: functional; outline: as §2
[33] = test system: Bacteroides fragilis; assay: In vitro activity against Bacteroides fragilis (784); format: functional; outline: as §1
[34] = test system: Mus musculus; assay: In vivo activity against Pseudomonas aeruginosa A5007 (100X LD50), administered sc( each compound tested at 3 doses with 10 animals); format: functional
Outline: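 Mice were challenged intraperitoneally with the organism. The compound was given subcutaneously as a total dose split into equal portions at 1 and 5 h post-infection. Three doses were used, with 10 animals per dose.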

[35] = test system: Staphylococcus epidermidis; assay: In vitro activity against Staphylococcus epidermidis (3519); format: functional; outline: as §2
[36] = test system: Bacteroides thetaiotaomicron; assay: In vitro activity against Bacteroides thetaiotaomicron (106); format: functional; outline: as §1
[37] = test system: Clostridioides difficile; assay: In vitro activity against Clostridium difficile (ATCC 17857); format: functional
[38] = test system: Peptoniphilus asaccharolyticus; assay: In vitro activity against Peptococcus asaccharolyticus (ATCC 14963).; format: functional; outline: as §1

**Q.** For Cl.N[C@H]1CCN(c2nc3c(cc2F)c(=O)c(C(=O)O)cn3-c2ccc(F)cc2F)C1, which MIC [1] is on record?
**A.** 2 µg/mL

**Q.** And the MIC [2]?
**A.** 0.05 µg/mL

**Q.** What about the MIC [3] of the same molecule?
**A.** 0.5 µg/mL

**Q.** And the MIC [4]?
**A.** 0.1 µg/mL

**Q.** And the MIC [5]?
**A.** 0.5 µg/mL

**Q.** And the MIC [6]?
**A.** 3.1 µg/mL

**Q.** And the solubility [7]?
**A.** 4.3 µg/mL

**Q.** What about the solubility [8] of the same molecule?
**A.** 32.4 µg/mL

**Q.** And the MIC [9]?
**A.** 0.25 µg/mL

**Q.** And the MIC [10]?
**A.** 0.05 µg/mL

**Q.** What about the MIC [11] of the same molecule?
**A.** 0.05 µg/mL

**Q.** And the MIC [12]?
**A.** 0.12 µg/mL

**Q.** What about the MIC [13] of the same molecule?
**A.** 0.002 µg/mL

**Q.** And the MIC [14]?
**A.** 0.1 µg/mL

**Q.** What about the MIC [15] of the same molecule?
**A.** 0.5 µg/mL

**Q.** What about the MIC [16] of the same molecule?
**A.** 0.25 µg/mL

**Q.** And the MIC [17]?
**A.** 1 µg/mL

**Q.** What about the MIC [18] of the same molecule?
**A.** 0.25 µg/mL

**Q.** What about the MIC [19] of the same molecule?
**A.** 0.05 µg/mL

**Q.** And the MIC [20]?
**A.** 0.5 µg/mL

**Q.** What about the solubility [21] of the same molecule?
**A.** 4.5 µg/mL

**Q.** And the MIC [22]?
**A.** 0.25 µg/mL

**Q.** What about the solubility [23] of the same molecule?
**A.** 8.7 µg/mL

**Q.** What about the MIC [24] of the same molecule?
**A.** 1.56 µg/mL

**Q.** What about the MIC [25] of the same molecule?
**A.** 0.1 µg/mL

**Q.** And the MIC [26]?
**A.** 0.25 µg/mL

**Q.** And the MIC [27]?
**A.** 0.25 µg/mL

**Q.** And the MIC [28]?
**A.** 0.78 µg/mL

**Q.** What about the MIC [29] of the same molecule?
**A.** 0.25 µg/mL

**Q.** And the MIC [30]?
**A.** 0.78 µg/mL

**Q.** What about the MIC [31] of the same molecule?
**A.** 0.1 µg/mL

**Q.** What about the MIC [32] of the same molecule?
**A.** 0.05 µg/mL

**Q.** And the MIC [33]?
**A.** 0.25 µg/mL

**Q.** What about the ED50 [34] of the same molecule?
**A.** 19.1 mg/kg

**Q.** And the MIC [35]?
**A.** 0.05 µg/mL

**Q.** And the MIC [36]?
**A.** 0.5 µg/mL

**Q.** What about the MIC [37] of the same molecule?
**A.** 1 µg/mL

**Q.** What about the MIC [38] of the same molecule?
**A.** 0.12 µg/mL
